Consider 1 compound from PMC7950731 (Cell reports, 2019).

Common to all, as to experiment: TR-FRET of indisulam-induced ternary complex
Common to all, as to type: binding

For one test, the target named is RBM39 (Homo sapiens, UniProt Q14498+Q66K64). Summed up: (§1)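 Purified His-DCAF15–DDB1–DDA1 (SF9 co-expression) and RBM39 aa 250–330-3xFLAG (E. coli, His tag TEV-cleaved), each 0.1 μM final, with 1 nM Eu-anti-6xHis donor and 5 ng/μL anti-FLAG-XL665 acceptor. Test compound titrated, 5 min at room temperature. Excitation 360 nm; 665/620 nm ratio. Run in triplicate; EC50 from four-parameter fit.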

The next test deals with DCAF15 (Homo sapiens, UniProt Q14498+Q66K64). Summed up: as §1
The next test addresses RBM23 (Homo sapiens, UniProt Q66K64+Q86U06).

`NS(=O)(=O)c1ccc(S(=O)(=O)Nc2cccc3c(Cl)c[nH]c23)cc1` [indisulam]: the values for the EC50 on RBM39, on DCAF15 and on RBM23 were 2270 nM, 2270 nM and 2580 nM, respectively.
